Laboratory results as given in ChEMBL document CHEMBL3745671, “Discovery of N-[5-(6-Chloro-3-cyano-1-methyl-1H-indol-2-yl)-pyridin-3-ylmethyl]-ethanesulfonamide, a Cortisol-Sparing CYP11B2 Inhibitor that Lowers Aldosterone in Human Subjects” (J Med Chem, 2015).
Active and inactive are the calls of the source. No cut-off for these calls is given here.

Key:
[1] = Half life in rat liver microsomes after 30 mins by LC/MS/MS analysis; type: ADME
Plasma = assay: Drug uptake in plasma of chair-trained chronically cannulated cynomolgus monkey model at 0.03 to 3 mg/kg, po compound administered followed by ACTH challenge for 3 hrs measured at 24 hrs by LC/MS/MS analysis; type: ADME, organism-based, Macaca fascicularis; settings: in vivo
Summary of the method: (§1)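 Conscious chair-trained, chronically cannulated male cynomolgus monkeys; vascular access port via Huber needle. Baseline blood (heparin) before dosing; methylcellulose suspension po at 0.03, 0.1, 0.3 or 3 mg/kg (n=3/dose) or vehicle (n=6, same animals). ACTH(1–24) 3000 ng/kg iv 3 h post-dose; sampling 0.125–1 h post-ACTH, up to 8 h, and 23.5 and 24 h. Aldosterone and cortisol by RIA; drug by LC/MS/MS (LLOQ 0.26 nmol/L, lower values set to zero).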

[2] = Tmax in healthy human at 60 mg/kg, po bid; type: ADME, organism-based; settings: in vivo
Summary of the method: (§2)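 Double-blind, randomized, placebo-controlled study in healthy male and female volunteers aged 18-63 on a restricted sodium/potassium diet. Oral bid doses of 30, 60, 100 or 200 mg, drug:placebo 5:2. N per dose 10–17. AUCtau, Cmax and median Tmax reported; dose-normalized values are AUCtau/dose and Cmax/dose.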

[3] = Inhibition of CYP11B2 in cynomolgus monkey adrenal homogenates assessed as inhibition of aldosterone secretion; type: tissue-based, Macaca fascicularis
Summary of the method: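 Cynomolgus monkey adrenal homogenates, with 11-DOC as substrate; aldosterone secretion inhibition determined as IC50.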

Homo sapiens [4] = assay: Decrease in urinary aldosterone excretion in po dosed human administered as bid measured over 24 hrs; type: functional, organism-based; settings: Urine
Summary of the method: (§3)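 Healthy male and female volunteers, 18-63 years, restricted sodium/potassium diet; double-blind randomized placebo-controlled, oral 30, 60, 100 or 200 mg bid (drug:placebo 5:2).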

[5] = Cmax in healthy human at 60 mg/kg, po bid; type: ADME, organism-based; design: dose 60 mg/kg, route oral; settings: in vivo; summary of the method: as §2
Cynomolgus monkey [6] = assay: Decrease in ACTH-stimulated plasma cortisol level of chair-trained chronically cannulated cynomolgus monkey model at 0.03 to 3 mg/kg, po compound administered followed by ACTH challenge for 24 hrs by LC/MS/MS analysis; type: functional, organism-based; settings: Macaca fascicularis; summary of the method: as §1
[7] = Half life in continuous angiotensin 2 infusion Sprague-Dawley rat model at 3 mg/kg, po and 1 mg/kg, iv; type: ADME, organism-based; settings: in vivo
Cynomolgus monkey [8] = assay: Decrease in ACTH-stimulated plasma aldosterone level in po dosed chair-trained chronically cannulated cynomolgus monkey model compound administered followed by ACTH challenge for 3 hrs measured after 24 hrs by LC/MS/MS analysis; type: functional, organism-based; settings: Macaca fascicularis; summary of the method: as §1
Homo sapiens [9] = assay: Decrease in urinary aldosterone excretion in human at 200 mg/kg, po bid measured over 24 hrs; type: functional, Urine; settings: in the assay text read “200 mg” for “200 mg/kg”; summary of the method: as §3
Homo sapiens [10] = assay: Decrease in plasma aldosterone level in po dosed human administered as bid measured over 24 hrs; type: functional, organism-based; summary of the method: as §3
Homo sapiens [11] = assay: Dose normalized Cmax in healthy human at 60 mg/kg, po bid; type: ADME, organism-based; settings: in vivo; summary of the method: as §2
[12] = Cmax in healthy human at 200 mg/kg, po bid; type: ADME, organism-based; design: dose 200 mg/kg, route oral; settings: in vivo; summary of the method: as §2
[13] = Tmax in healthy human at 100 mg/kg, po bid; type: ADME, organism-based; settings: in vivo; summary of the method: as §2
Homo sapiens [14] = assay: Dose normalized Cmax in healthy human at 100 mg/kg, po bid; type: ADME, organism-based; settings: in vivo; summary of the method: as §2
[15] = Equilibrium solubility of the compound in buffer at pH 6.8; type: physicochemical
Summary of the method: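 Equilibrium solubility measured in buffer at pH 6.8.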

Homo sapiens [16] = assay: Decrease in plasma aldosterone level in human at 200 mg/kg, po bid measured over 24 hrs; type: functional; settings: in the assay text read “200 mg” for “200 mg/kg”; summary of the method: as §3
[17] = target: T1, Cytochrome P450 11B2, mitochondrial (Rattus norvegicus, UniProt P30099); assay: Inhibition of recombinant rat CYP11B2 using 11-deoxycorticosterone as substrate after 2 hrs by scintillation proximity assay
T1 sequence (P30099 whole entry): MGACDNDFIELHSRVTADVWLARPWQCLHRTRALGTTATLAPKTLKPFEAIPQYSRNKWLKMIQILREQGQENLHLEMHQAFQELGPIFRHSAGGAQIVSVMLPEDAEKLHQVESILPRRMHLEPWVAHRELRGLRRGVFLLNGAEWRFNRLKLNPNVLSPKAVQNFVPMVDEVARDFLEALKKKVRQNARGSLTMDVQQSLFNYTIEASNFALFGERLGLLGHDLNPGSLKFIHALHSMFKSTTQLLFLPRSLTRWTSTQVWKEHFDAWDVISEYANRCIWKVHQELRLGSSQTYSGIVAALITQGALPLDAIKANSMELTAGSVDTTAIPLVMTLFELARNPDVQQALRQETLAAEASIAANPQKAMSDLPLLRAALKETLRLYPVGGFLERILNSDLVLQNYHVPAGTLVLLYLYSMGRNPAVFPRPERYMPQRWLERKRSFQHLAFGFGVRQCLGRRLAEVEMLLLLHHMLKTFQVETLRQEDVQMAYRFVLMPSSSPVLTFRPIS

Cynomolgus monkey [18] = assay: Decrease in ACTH-stimulated plasma aldosterone level in chair-trained chronically cannulated cynomolgus monkey model at 3 mg/kg, po compound administered followed by ACTH challenge for 3 hrs measured by radioimmunoassay; design: scale not given: the % may be the effect or the level left
[19] = Oral bioavailability in continuous angiotensin 2 infusion Sprague-Dawley rat model at 3 mg/kg; type: ADME, organism-based; settings: in vivo
Summary of the method: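 Male Sprague Dawley rats, 200–300 g. IV: 0.3 mg/1 mL/kg (free base) slow injection via jugular vein, n=2. Oral gavage at 1 mg/5 mL/kg or 3 mg/5 mL/kg in solution, n=3. Jugular catheter blood at 5 min (iv only), 0.25–8 h into EDTA; plasma after protein precipitation with acetonitrile containing internal standard, HPLC-MS; noncompartmental parameters.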

[20] = Cmax in healthy human at 30 mg/kg, po bid; type: ADME, organism-based; design: dose 30 mg/kg, route oral; settings: in vivo; summary of the method: as §2
Homo sapiens [21] = assay: Dose normalized AUCtau in healthy human at 30 mg/kg, po bid; type: ADME, organism-based; settings: in vivo; summary of the method: as §2
CYP19 (aromatase) = target: T2, CYP19 (aromatase) (Homo sapiens, UniProt P11511); assay: Inhibition of human CYP19 at 10 uM preincubated for 10 mins with NADPH followed by protein addition measured after 90 mins by fluorometric analysis
T2 sequence (P11511 whole entry): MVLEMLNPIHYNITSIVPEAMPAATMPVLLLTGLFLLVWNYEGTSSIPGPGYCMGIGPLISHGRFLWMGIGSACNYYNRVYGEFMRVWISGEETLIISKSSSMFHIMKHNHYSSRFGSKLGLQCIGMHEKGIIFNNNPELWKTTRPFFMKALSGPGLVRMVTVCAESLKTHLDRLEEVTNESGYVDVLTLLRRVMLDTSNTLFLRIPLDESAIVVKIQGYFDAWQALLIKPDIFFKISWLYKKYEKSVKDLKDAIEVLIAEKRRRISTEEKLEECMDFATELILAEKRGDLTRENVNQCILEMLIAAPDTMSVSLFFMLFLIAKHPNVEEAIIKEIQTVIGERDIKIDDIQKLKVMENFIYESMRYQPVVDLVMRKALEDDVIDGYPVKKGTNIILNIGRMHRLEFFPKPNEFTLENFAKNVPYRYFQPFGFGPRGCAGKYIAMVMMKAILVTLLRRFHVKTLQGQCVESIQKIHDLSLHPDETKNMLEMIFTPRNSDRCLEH

- half-life [1]: 0.467 h
- Drug uptake (Plasma): Active
- Tmax [2]: 3 h
- IC50 [3]: 10 nM
- Cmax [5]: 173 ng/mL
- half-life [7]: 1.1 h
- EC50 (Cynomolgus monkey [8]): 8.5 nM
- Cmax/dose (Homo sapiens [11]): 2.8 ng/mL
- Cmax [12]: 306 ng/mL
- Tmax [13]: 4 h
- Cmax/dose (Homo sapiens [14]): 1.7 ng/mL
- solubility thermodynamic [15]: < 5 µM
- IC50 [17]: 27400 nM
- bioavailability [19]: 84%
- Cmax [20]: 117 ng/mL
- AUC/dose (Homo sapiens [21]): 25.6 ng·h/mL/mg
- inhibition at 1.5 h, 10 µM (CYP19 (aromatase)): 82%
Structure (SMILES): CCS(=O)(=O)NCc1cncc(-c2c(C#N)c3ccc(Cl)cc3n2C)c1
- Activity (Homo sapiens [4]): Dose-dependent effect
- Activity (Cynomolgus monkey [6]): inactive
- Activity (Cynomolgus monkey [8]): Dose-dependent effect
- ED50 (Cynomolgus monkey [8]; po): 0.061 mg/kg
- %max (Homo sapiens [9]): 70%
- Activity (Homo sapiens [10]): Dose-dependent effect
- %max (Homo sapiens [16]): 70%
- Activity (Cynomolgus monkey [18]): 95%
